According to ChEMBL document CHEMBL4513216, “Probing the Open Global Health Chemical Diversity Library for Multistage-Active Starting Points for Next-Generation Antimalarials” (ACS Infect Dis, 2020):

Assay: Toxicity liver stage against HepG2, at 10uM
Assay type: cell-based
Design: test concentration 10 uM, cell line HepG2-A16-CD81EGFP
Settings: human, HepG2-A16-CD81EGFP cells; read-out: INHIBITION
Method in brief: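 Uninfected HepG2-A16-CD81EGFP cells, 3 × 10^3 per well, 1536-well, plated on prespotted compound at 10 μM final, parasite-free screening media added to match infected plates; puromycin 10 μM positive, DMSO 0.5% negative; run in parallel with 48 h PbLuc assay at 37 °C, 5% CO2; viability by CellTiter-Glo luminescence, normalized to controls.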

| SMILES | cytotoxicity at 10 µM |
| --- | --- |
| CC(C)Nc1cc(N2CCCC3(CN(C)C(=O)O3)C2)ncn1 (stereo not given) | -53% |
| CCN1CC(C(=O)NCc2noc(Cc3ccccc3)n2)CCC1=O (stereo not given) | -4.7% |
| CC(C)=CCN1CCN(C(=O)c2cc(C(C)C)on2)[C@H]2CS(=O)(=O)C[C@H]21 | 3.54% |
| O=C1COc2ccccc2N1CCCn1cnnn1 | 6.05% |
| CC(C)(N)c1cn(C2CCN(C(=O)CCC3CCCCC3)CC2)nn1 | -6.53% |
| COc1ccccc1-n1nc(C(C)C)nc1Cc1nnc(N)s1 | 6.48% |
| Cc1cccc(C(C(=O)NCCc2nc(C)cc(=O)[nH]2)N(C)C)c1 (stereo not given) | -6.24% |
| O=C(c1cnc(O)cn1)N1CCCC1c1nc2cc(F)ccc2[nH]1 (stereo not given) | 7.72% |
| COc1ccc(S(=O)(=O)N[C@H]2CN(C(C)=O)C[C@@H]2C(C)C)cc1F | -0.277% |
| c1ccc(CN2CCC(NCCSc3cnn[nH]3)CC2)cc1 | -5.16% |
| Cc1cc(C)c2nc(CNC3CCCNC3=O)cc(O)c2c1 (stereo not given) | 5.84% |
| COc1cc(-n2ccnc2-c2ccc(C(=O)O)s2)ccc1NC(C)=O | 2.74% |
| COCCN(C)C[C@@H]1CN(C(=O)c2sc3ccccc3c2C)C[C@@H]1CO | -7.13% |
| O=C(Nc1cnc2n1CCCC2)c1cccc(-n2cnnc2)c1 | -4.34% |
| CCc1cc(-c2cc[nH]n2)nc(N2CCOCC2)n1 | 7.04% |
| Cc1[nH]c2c(F)cccc2c1CC(=O)N1CCCC(N)CC1 (stereo not given) | 3.26% |
| CCCC1(CO)CCCN(C(=O)CN2CCN(CC)CC2)C1 (stereo not given) | 0.854% |
| COCc1ncc(CN2CC[C@@H](NC(=O)c3cccnc3)[C@H](O)C2)cn1 | -7.28% |
| CCNc1ncc(C(=O)N2CCC(c3ccccc3C(=O)O)C2)cn1 (stereo not given) | -6.41% |
| c1coc(-c2nnc(CN3CCCC3Cn3cncn3)o2)c1 (stereo not given) | -5.46% |
| CCOCC(=O)N1CSCC1C(=O)N(C)Cc1ccco1 (stereo not given) | -11% |
| CS(=O)(=O)N1CCN(C(=O)CCn2cccn2)CC1 | -8.39% |
| Cc1csc(N2CCCN(C(=O)C(C)n3cncn3)CC2)n1 (stereo not given) | -3.6% |
| O=C(Nc1nccs1)NC1CCN(Cc2ccccn2)CC1 | -5.72% |
| Cc1ccc(C(=O)N(C)Cc2ccc3c(c2)OCO3)c(=O)[nH]1 | -12% |
| c1coc(-c2noc(CN3CCCCC3Cn3cncn3)n2)c1 (stereo not given) | -0.915% |
| Cc1cnn(CC2CCCCN2CCS(C)(=O)=O)c1 (stereo not given) | -13.7% |
| Cc1nc(C)n(CC2CCCN2Cc2nc(C)c3ccccc3n2)n1 (stereo not given) | -12.4% |

| SMILES | cytotoxicity at 10 µM |
| --- | --- |
| Cc1cnn(CC2CCCN2C(=O)Cc2ccc(C)nc2)c1 (stereo not given) | -1.64% |
| Cc1cc(C)n(C2CN(CC(=O)NC(C3CC3)C3CC3)C2)n1 | -9.8% |
| CN(C)c1ccc(NC(=O)NCc2cccnc2N(C)C)cn1 | -20.9% |
| O=C(NCc1ccccn1)NCc1ccc(Cl)s1 | -7.52% |
| CCc1nc(CN2CCCN(C(=O)CC3CCCC3)CC2)cs1 | -25.2% |
| c1cnnc(NCC2CN(Cc3cccc4c3OCCO4)CCO2)c1 (stereo not given) | -9.93% |
| CC(C)CN1CCC(C(=O)Nc2cc(C(F)(F)F)c[nH]c2=O)CC1 | -11.3% |
| O=C(NCCN1CCCc2ccccc21)c1scnc1Cl | -3.41% |
| CC(C)(C)c1nnc(CN2CCCC2c2noc(C3CC3)n2)o1 (stereo not given) | -2.75% |
| CCc1nc(C2CCCN2C(=O)CCc2cccs2)no1 (stereo not given) | -3.19% |
| CC(C)c1nc(C2CCCN2CC(=O)N2CCc3ccccc32)no1 (stereo not given) | -5.84% |
| OC(COCc1cccs1)CN1CCC(c2ccn[nH]2)CC1 (stereo not given) | -2.66% |
| COc1cccc(-n2c(C)cc(C(=O)O)c2C)c1 | -8.65% |
| c1cnn(CC2CN(Cc3noc(C4CC4)n3)CCO2)c1 (stereo not given) | -0.842% |
| CCCc1n[nH]c(C2CN(CCNS(=O)(=O)CC)CCO2)n1 (stereo not given) | 2.43% |
| O=C(c1ccc2c(c1)CCCC2)N1CCOCC1c1ncon1 (stereo not given) | -7% |
| O=C(NCC(=O)N1CCCCC1)c1ccoc1 | -6.07% |
| CC(C)c1cc(NC(=O)CN2CCC(N3CCNC3=O)CC2)on1 | -10.7% |
| Cc1cnn(CC2CCCCN2Cc2nnc(C3CC3)n2C)c1 (stereo not given) | 2.36% |
| Cc1nc(CN2CCOC(CN(C)c3cccnn3)C2)cs1 (stereo not given) | 0.938% |
| CN(C)c1ncc(-c2cccc(C(N)=O)c2)c(C2CNCCO2)n1 (stereo not given) | -2.77% |
| Cc1nc(C2CCNC2)nc2c1CCC(=O)N2C (stereo not given) | 3.77% |
| O=C1CCCC2(CCN(C(=O)c3ccccn3)CC2)N1 | 3.03% |
| COCC1CC2(CCN(C(=O)c3ccco3)CC2)CN1C(C)C (stereo not given) | 4.71% |
| Cn1ccc(CN2CCC3(CCCN3CC3CC3)CC2)n1 | -92.4% |
| O=C(NCc1cccs1)[C@H]1CO[C@H]2CCN(C3CCCC3)C[C@H]2C1 | -110% |
| O=C1CC[C@H]2[C@@H](CCN2Cc2ccco2)N1 | 2.82% |
